Key:
Assay type in all cases: functional
[1] = tested on: Pseudomonas aeruginosa; experiment: Minimum inhibitory concentration against Pseudomonas aeruginosa in presence of aztreonam substrate and with out human serum albumin, (100% growth inhibition)
In short: (§1)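 Potentiation of aztreonam, a MexAB-OprM substrate, against P. aeruginosa PAM1723 (MexAB-OprM overexpressed; MexCD-OprJ and MexEF-OprN genetically disrupted). Run without HSA and with 0.125% human serum albumin. Value is the inhibitor concentration (µg/mL) giving 8-fold potentiation (MPC8).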

[2] = tested on: Pseudomonas aeruginosa; experiment: Minimum inhibitory concentration against Pseudomonas aeruginosa in presence of LVFX substrate, (100% growth inhibition)
In short: (§2)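 Potentiation of levofloxacin (LVFX), a MexAB-OprM substrate, against P. aeruginosa PAM1723 (MexAB-OprM overexpressed; MexCD-OprJ and MexEF-OprN genetically disrupted). Value is the inhibitor concentration (µg/mL) giving 4-fold (MPC4) or 8-fold (MPC8) potentiation.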

[3] = species on record: Rattus norvegicus; experiment: Serum protein binding of compound was evaluated using rat serum
[4] = tested on: Pseudomonas aeruginosa; experiment: Minimum inhibitory concentration against Pseudomonas aeruginosa in presence of aztreonam substrate and with 0.125% human serum albumin, (100% growth inhibition); in short: as §1
[5] = tested on: Pseudomonas aeruginosa; experiment: Intrinsic antibacterial activity against Pseudomonas aeruginosa
In short: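 Tested alone for antibacterial activity against P. aeruginosa PAM1723, a strain that overexpresses the MexAB-OprM pump and has MexCD-OprJ and MexEF-OprN genetically disrupted; MIC in µg/mL.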

[6] = tested on: Pseudomonas aeruginosa; experiment: Minimum inhibitory concentration Pseudomonas aeruginosa in presence of LVFX substrate, (100% growth inhibition); in short: as §2
[7] = tested on: Pseudomonas aeruginosa; experiment: Minimum concentration of inhibitor required to reduce (potentiate) the activity of antibacterial drug aztreonam by 8-fold in absence of human serum using Pseudomonas aeruginosa, value reported is for 100% growth inhibition; in short: as §1

| SMILES | MPC8 [1] [µg/mL] | MPC8 [2] [µg/mL] | Binding [3] [%] | MPC8 [4] [µg/mL] | MIC [5] [µg/mL] | MPC4 [6] [µg/mL] | MPC8 [7] [µg/mL] |
| --- | --- | --- | --- | --- | --- | --- | --- |
| CC(C)c1csc(CCc2ccn3c(=O)c(/C=C/C(=O)O)c(N4CCCC(O)C4)nc3c2)n1 (centres undefined) | 8 | 8 | 82.1 | 16 | > 320 | 0.5 |  |
| CC(C)c1csc(CCc2ccn3c(=O)c(/C=C/C(=O)O)c(N4CCC(OC(N)=O)CC4)nc3c2)n1 | 16 | 16 |  | 16 | > 320 | 2 |  |
| CC(C)c1csc(CCc2ccn3c(=O)c(/C=C/C(=O)O)c(NCCc4ccc(F)cc4)nc3c2)n1 |  | >32 |  | >32 | > 320 | 8 | >32 |
| CC(C)c1csc(CCc2ccn3c(=O)c(/C=C/C(=O)O)c(N4CCCC(OC(N)=O)C4)nc3c2)n1 (centres undefined) | 32 | 8 | 91.2 | 16 | > 320 | 1 |  |
| CC(C)c1csc(CCc2ccn3c(=O)c(/C=C/c4nn[nH]n4)c(N4CCCC(O)C4)nc3c2)n1 (centres undefined) | 4 | 4 |  | 4 | > 320 | 0.5 |  |
| CCCNc1nc2cc(CCc3nc(C(C)C)cs3)ccn2c(=O)c1/C=C/C(=O)O | >32 | >32 |  | 32 | > 320 | 8 |  |
| CC(C)c1csc(CCc2ccn3c(=O)c(/C=C/C(=O)O)c(N4CCCC4)nc3c2)n1 | 8 | 8 |  | 8 | > 320 | 2 |  |
| CC(C)c1csc(CCc2ccn3c(=O)c(/C=C/C(=O)O)c(N4CCC(CO)CC4)nc3c2)n1 | 16 | 8 |  | 16 | > 320 | 1 |  |
| CC(C)c1csc(CCc2ccn3c(=O)c(/C=C/C(=O)O)c(N4CCCC(CO)C4)nc3c2)n1 (centres undefined) | 16 | 16 | 91.5 | 16 | > 320 | 2 |  |
| CC(C)c1csc(CCc2ccn3c(=O)c(/C=C/C(=O)O)c(N4CCCN(C)CC4)nc3c2)n1 | 128 | 128 |  | 128 | > 320 | 8 |  |
| CC(C)c1csc(CCc2ccn3c(=O)c(/C=C/C(=O)O)c(NCC4CCCCC4)nc3c2)n1 | >64 | >64 |  | >64 | > 320 | 8 |  |
| CC(C)c1csc(CCc2ccn3c(=O)c(/C=C/C(=O)O)c(N4CCC(O)CC4)nc3c2)n1 | 16 | 8 |  | 16 | > 320 | 1 |  |
| CCC(CC)Nc1nc2cc(CCc3nc(C(C)C)cs3)ccn2c(=O)c1/C=C/C(=O)O | 128 | >128 |  | 128 | > 320 | 32 |  |
| CC(C)c1csc(CCc2ccn3c(=O)c(/C=C/C(=O)O)c(N4CCC(O)C4)nc3c2)n1 (centres undefined) | 32 | 32 |  | 32 | > 320 | 4 |  |
| CC(C)Nc1nc2cc(CCc3nc(C(C)C)cs3)ccn2c(=O)c1/C=C/C(=O)O | 64 | 64 | 82.1 | 64 | > 320 | 8 |  |
| CC(C)c1csc(CCc2ccn3c(=O)c(/C=C/C(=O)O)c(NCCc4ccncc4)nc3c2)n1 | 16 | 64 |  | 32 | > 320 | 8 |  |

Reference: ChEMBL document CHEMBL1147403, “MexAB-OprM specific efflux pump inhibitors in Pseudomonas aeruginosa. Part 3: Optimization of potency in the pyridopyrimidine series through the application of a pharmacophore model” (2004)
